Results collected from several papers.
Protocols differ between the studies behind these lines.
CA1: Carbonic anhydrase 1 (CA1, Homo sapiens, UniProt P00915)
CA2: Carbonic anhydrase 2 (CA2, Homo sapiens, UniProt P00918)
ADRA2A: Alpha-2A adrenergic receptor (ADRA2A, Homo sapiens, UniProt P08913)

Cc1cccc(CC(=O)Nc2nnc(S(N)(=O)=O)s2)c1 — Ki (CA1; enzyme activity, inhibitor, stopped-flow): 42.4 nM
O=C(NCc1cn(-c2ccc([N+](=O)[O-])cc2)nn1)c1ccc(=O)oc1 — Ki (CA1; enzyme activity, inhibitor, stopped-flow): > 100000 nM
NS(=O)(=O)c1nnc(NC(=O)C2CCC3(CCCCC3)C2)s1 (stereo not drawn) — Ki (CA2; enzyme activity, inhibitor, stopped-flow): 40.1 nM
CC(C)(C(=O)O)c1ccc(C(O)CCCN2CCC(C(O)(c3ccccc3)c3ccccc3)CC2)cc1 (stereo not drawn) — Ki (CA1; enzyme activity, inhibitor): 13100 nM
CC(C(=O)Nc1nnc(S(N)(=O)=O)s1)C1CCCCC1 (stereo not drawn) — Ki (CA2; enzyme activity, inhibitor, stopped-flow): 18.3 nM
Cc1cc(Oc2ncccc2CN2CCN(c3cccc(Cl)c3)CC2)ccc1-c1c(C)c(=O)[nH]c(=O)n1C — Ki (ADRA2A; ligand displacement, radioligand): 161 nM
O=C(Oc1ccc(-c2ccccc2)cc1)c1ccc(=O)oc1 — Ki (CA1; enzyme activity, inhibitor, stopped-flow): > 100000 nM
Cc1cc(Oc2ncccc2CN2CCN(c3ccccc3C#N)CC2)ccc1-c1c(C)c(=O)[nH]c(=O)n1C — Ki (ADRA2A; ligand displacement, radioligand): 128 nM
O=c1[nH]c(=O)n([C@H]2C[C@H](O)[C@@H](CO)O2)cc1/C=C/Br — Ki (CA1; enzyme activity, inhibitor): 8390 nM
Cc1cc(Oc2ncccc2CN2CCN(c3ccc(Cl)cc3)CC2)ccc1-c1c(C)c(=O)[nH]c(=O)n1C — Ki (ADRA2A; ligand displacement, radioligand): 576 nM
COc1ccc(-n2cc(COC(=O)c3ccc(=O)oc3)nn2)cc1 — Ki (CA1; enzyme activity, inhibitor, stopped-flow): > 100000 nM
COc1ccnc(C[S+]([O-])c2nc3ccc(OC(F)F)cc3[nH]2)c1OC (stereo not drawn) — Ki (CA2; enzyme activity, inhibitor, absorbance): 8720 nM
Cc1cc(Oc2ncccc2CN2CCN(c3cccc(C)c3C)CC2)ccc1-c1c(C)c(=O)[nH]c(=O)n1C — Ki (ADRA2A; ligand displacement, radioligand): 41.9 nM
CCOC(=O)N1CCC(=C2c3ccc(Cl)cc3CCc3cccnc32)CC1 — Ki (CA1; enzyme activity, inhibitor): 8090 nM
COc1ccc(N2CCN(Cc3cccnc3Oc3ccc(-c4c(C)c(=O)[nH]c(=O)n4C)c(C)c3)CC2)cc1 — Ki (ADRA2A; ligand displacement, radioligand): 1320 nM
COc1ccc(-n2cc(CNC(=O)c3ccc(=O)oc3)nn2)cc1 — Ki (CA1; enzyme activity, inhibitor, stopped-flow): > 100000 nM
CC[C@H]1OC(=O)[C@H](C)[C@@H](O[C@H]2C[C@@](C)(OC)[C@@H](O)[C@H](C)O2)[C@H](C)[C@@H](O[C@@H]2O[C@H](C)C[C@H](N(C)C)[C@H]2O)[C@](C)(O)C[C@@H](C)CN(C)[C@H](C)[C@@H](O)[C@]1(C)O — Ki (CA2; enzyme activity, inhibitor, absorbance): 8170 nM
NS(=O)(=O)c1nnc(NC(=O)CN2CCC(F)CC2)s1 — Ki (CA1; enzyme activity, inhibitor, stopped-flow): 68.2 nM
Nc1nc2c(ncn2COCCO)c(=O)[nH]1 — Ki (CA2; enzyme activity, inhibitor, absorbance): 8680 nM
Cc1cc(Oc2ncccc2CN2CCN(c3ccccc3O)CC2)ccc1-c1c(C)c(=O)[nH]c(=O)n1C — Ki (ADRA2A; ligand displacement, radioligand): 57 nM
COc1cc(C)c(/C=C/C(C)=C/C=C/C(C)=C/C(=O)O)c(C)c1C — Ki (CA2; enzyme activity, inhibitor, absorbance): 7940 nM
Cc1ccc(C(=O)Nc2nnc(S(N)(=O)=O)s2)cc1 — Ki (CA2; enzyme activity, inhibitor, stopped-flow): 21.1 nM
O=C(Oc1ccc(Br)cc1)c1ccc(=O)oc1 — Ki (CA1; enzyme activity, inhibitor, stopped-flow): > 100000 nM
Cc1cc(Oc2ncccc2CN2CCN(c3ccccc3Cl)CC2)ccc1-c1c(C)c(=O)[nH]c(=O)n1C — Ki (ADRA2A; ligand displacement, radioligand): 80 nM
CC1=C(/C=C/C(C)=C/C=C/C(C)=C\C(=O)O)C(C)(C)CCC1 — Ki (CA2; enzyme activity, inhibitor, absorbance): 6900 nM
Cc1cc(Oc2ncccc2CN2CCN(c3c(C)cccc3C)CC2)ccc1-c1c(C)c(=O)[nH]c(=O)n1C — Ki (ADRA2A; ligand displacement, radioligand): 731 nM
Cc1ccc(-n2cc(CNC(=O)c3ccc(=O)oc3)nn2)cc1 — Ki (CA1; enzyme activity, inhibitor, stopped-flow): > 100000 nM
